Bioassay records from PubChem.
S1P4 ag: human S1P4 receptor agonism | S1P4-expressing cell line, agonist reporter assay | AID 1509 | O95977 | 220,000 tested, 0.35% active | activation, % at 4.98 µM; in the data active means activation above about 11%;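 further: 0% = DMSO vehicle and 100% = reference agonist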
Target sequence (O95977 whole entry, looked up): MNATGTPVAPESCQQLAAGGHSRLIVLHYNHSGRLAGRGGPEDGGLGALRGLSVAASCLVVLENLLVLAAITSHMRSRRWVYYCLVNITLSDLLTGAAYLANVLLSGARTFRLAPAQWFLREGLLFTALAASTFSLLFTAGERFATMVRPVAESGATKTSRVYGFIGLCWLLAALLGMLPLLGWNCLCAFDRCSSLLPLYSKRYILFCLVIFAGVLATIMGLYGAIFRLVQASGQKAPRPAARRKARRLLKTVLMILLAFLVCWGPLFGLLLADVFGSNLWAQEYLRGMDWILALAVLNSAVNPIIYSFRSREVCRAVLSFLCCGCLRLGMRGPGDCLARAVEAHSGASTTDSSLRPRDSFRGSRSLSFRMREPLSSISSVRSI
S1P4 antagonist: blocks the human S1P4 receptor | S1P4-expressing cells, antagonist mode, reporter read-out | inhibition, % at 4.98 µM | 220,000 tested, 0.26% active | AID 1510; in the data active means inhibition above about 29%;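 further: 0% = wells stimulated with agonist and 100% = vehicle wells without agonist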
Mdm2 ligase inh: inhibitors of human Mdm2 E3 ubiquitin ligase | Q00987 | AID 1230 | cell-based MDM2 ubiquitination luciferase reporter, 2 h; 0 = plate control, 100 = twice control, blank-subtracted | 210,000 tested, 0.11% active | signal enhancement, % at 5 µM;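 active means signal enhancement of 30% or more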;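 further: luminescence tracks abundance of the self-degrading MDM2-luciferase fusion protein; higher signal means inhibition of MDM2 E3 ligase activity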
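test system = mammalian cells stably expressing self-ubiquitinating, self-degrading MDM2 E3–luciferase fusion | quantity = 2000 cells/well | incubation = cell settling 4 h, compound treatment 2 h, both 37 °C | signal = luminescence with SteadyLite reagent, 15 min at room temperature | evaluation = % enhancement relative to plate controls after blank subtraction | benchmarks = plate controls and plate blanks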
L major viab: reduces viability of Leishmania major promastigotes | resazurin fluorescence viability | inhibition, % at 10 µM | 200,000 tested, 9% active | AID 1063; in the data active means inhibition above about 50%;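 further: promastigotes grown with compound for 44 hours at 28 °C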
S1P3 antagonist: blocks the human S1P3 receptor; inhibition, % at 4.98 µM; CHO S1P3 NFAT-BLA reporter, FRET fluorescence, antagonist mode; 170,000 tested, 0.27% active; AID 485;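 active means inhibition above the plate cutoff, the mean inhibition of test wells on that plate plus 3 SD, cut at about 28% in these data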;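 further: cells challenged with S1P at its EC80 of 0.8 µM; blue over green emission ratio from cleaved BLA substrate after 4 h stimulation; 0% = S1P-stimulated wells and 100% = unstimulated DMSO-only wells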
The depositor's hits bear a star. Many of the other results were omitted from the sample, so hits are more common in it than they were.

`Cc1cc(Cl)ccc1C(=O)C1CCCN(C2CCSCC2)C1` (stereo not drawn) gave S1P4 ag -2, S1P4 antagonist 1, L major viab 85* and S1P3 antagonist 24.
Cc1cc(C=C2C(=O)NC(=S)NC2=O)c(C)n1-c1ccc2c(c1)OCO2 was read as S1P4 ag 0, S1P4 antagonist -15, Mdm2 ligase inh -13, L major viab 86* and S1P3 antagonist 2.
For c1ccc(CCN2CCC(N3CCN(c4ccccc4)CC3)CC2)cc1 the results were S1P4 ag 1, S1P4 antagonist -11, Mdm2 ligase inh -12, L major viab 95* and S1P3 antagonist 9.
Screening CCCCCSc1cc(OC)c(CCN(C)C)cc1OC returned S1P4 ag -2, S1P4 antagonist 13, Mdm2 ligase inh -13 and L major viab 100*.
Screening Cn1cnc([N+](=O)[O-])c1Sc1ccc([N+](=O)[O-])cc1 returned S1P4 ag 2, S1P4 antagonist -26, Mdm2 ligase inh -36, L major viab 84* and S1P3 antagonist -4.
`CCN(CC)c1ccc(CNCCc2ccc(F)cc2)cc1` gave S1P4 ag 0, S1P4 antagonist 7, Mdm2 ligase inh 4, L major viab 96* and S1P3 antagonist -5.
For O=[N+]([O-])c1ccc(N2CCCC2)cc1N/N=C1\CN2CCC1CC2 the results were S1P4 ag 1, S1P4 antagonist -13, Mdm2 ligase inh -4, L major viab 27 and S1P3 antagonist -10.
COc1ccccc1-n1c(O)c(C=NCCN2CCNCC2)c(=O)[nH]c1=O was read as S1P4 ag -1, S1P4 antagonist -5, Mdm2 ligase inh -11 and L major viab 3.
Screening CCC(=NCCC(c1ccccc1)c1ccccc1)c1c(O)[nH]c(=O)[nH]c1=O returned S1P4 ag -1, S1P4 antagonist -9, Mdm2 ligase inh -2, L major viab 72* and S1P3 antagonist 11.
`CCC(C)n1c(O)c(C=NCCN2CCOCC2)c(=O)[nH]c1=S` (stereo not drawn) gave S1P4 ag -1, S1P4 antagonist -10, Mdm2 ligase inh -14 and S1P3 antagonist 4.
Screening CCCCCCn1c(=O)c(C(=O)Nc2cnccn2)c(O)c2ccccc21 returned S1P4 ag 0, S1P4 antagonist 21, Mdm2 ligase inh -23, L major viab 100* and S1P3 antagonist -15.
CCOC(=O)C1(CCc2ccccc2)CCN(Cc2ccc3c(c2)OCCO3)CC1 was read as S1P4 ag -2, S1P4 antagonist -2, Mdm2 ligase inh -4, L major viab 84* and S1P3 antagonist 4.
C=CCn1c(O)c(/C=N/N2CCCCC2)c(=O)[nH]c1=O was read as S1P4 ag -1, S1P4 antagonist 1, Mdm2 ligase inh -6 and S1P3 antagonist 2.
Screening C#CCN(C)[C@H](C)Cc1ccccc1 returned S1P4 ag 2, S1P4 antagonist 4 and S1P3 antagonist 1.
For O=C1NC(=O)C(=Cc2ccc(-c3cc(Cl)ccc3[N+](=O)[O-])o2)C(=O)N1 the results were S1P4 ag 1, S1P4 antagonist -9, Mdm2 ligase inh -10, L major viab 64* and S1P3 antagonist 11.
For CC(NCc1cccc(Cl)c1Cl)C(O)c1ccccc1 (stereo not drawn) the results were S1P4 ag -2, S1P4 antagonist -10, Mdm2 ligase inh -9, L major viab 3 and S1P3 antagonist 4.
Screening CSc1ccccc1C(=O)C1CCCN(Cc2ccccn2)C1 (stereo not drawn) returned S1P4 ag -2, S1P4 antagonist -15, Mdm2 ligase inh -8, L major viab 1 and S1P3 antagonist -3.
For CCN(CC)CC(O)c1ccc(C2CCCC2)cc1 (stereo not drawn) the results were S1P4 ag 2, S1P4 antagonist -31, Mdm2 ligase inh -1, L major viab 94* and S1P3 antagonist 3.
For Fc1ccccc1N1CCN(Cc2c(F)cccc2F)CC1 the results were S1P4 ag 0, S1P4 antagonist -19, Mdm2 ligase inh -1, L major viab 0 and S1P3 antagonist 8.
For COc1ccc(CCC(C)NCCc2ccccc2)cc1 (stereo not drawn) the results were S1P4 ag -4, S1P4 antagonist 8, Mdm2 ligase inh -15 and L major viab 89*.
`CCC12CN3CC(CC)(CN(C1)C3c1cccnc1)C2=O` (stereo not drawn) gave S1P4 ag 1, S1P4 antagonist -5, Mdm2 ligase inh -14 and L major viab 1.
`OC(CNC1CCCCCCC1)c1ccccc1` (stereo not drawn) gave S1P4 ag 0, S1P4 antagonist -12, Mdm2 ligase inh 5, L major viab 15 and S1P3 antagonist -6.
For CN1CCN(C(=O)COc2ccc(-c3nc4ccccc4s3)cc2)CC1 the results were S1P4 ag 2, S1P4 antagonist -6, Mdm2 ligase inh -78 and L major viab 100*.
CN1CCc2c(C#N)c(Cl)nc(Cl)c2C1 was read as S1P4 ag 0, S1P4 antagonist -4, Mdm2 ligase inh -14, L major viab -1 and S1P3 antagonist 6.
O=C(COc1ccc(S(=O)(=O)N2CCCCC2)cc1)N1CCN(Cc2ccccc2)CC1 was read as S1P4 ag 0, S1P4 antagonist -9, Mdm2 ligase inh -11, L major viab 16 and S1P3 antagonist -10.
For O=P(Oc1ccccc1)(Oc1ccccc1)c1ccccc1 the results were S1P4 ag -1, S1P4 antagonist -7, Mdm2 ligase inh -15 and S1P3 antagonist 6.
For Cc1ccc(N2C(=O)NC(=O)/C(=C/c3cnn(-c4ccc(C)cc4)c3)C2=O)cc1 the results were S1P4 ag 1, S1P4 antagonist -6, Mdm2 ligase inh -6, L major viab 85* and S1P3 antagonist -12.
`CCNc1cc(N2CCNCC2)ccc1[N+](=O)[O-]` gave S1P4 ag -3, S1P4 antagonist -26, Mdm2 ligase inh -19, L major viab 7 and S1P3 antagonist 5.
`CC(=O)NN1C(=O)c2ccccc2NC1c1cccnc1` (stereo not drawn) gave S1P4 ag 3, S1P4 antagonist -29, Mdm2 ligase inh -10, L major viab -2 and S1P3 antagonist 2.
`COc1ccc2nc(/N=C/c3c(O)n(-c4cccc(Cl)c4)c(=O)[nH]c3=O)sc2c1` gave S1P4 ag -2, S1P4 antagonist -5, Mdm2 ligase inh 3 and L major viab -5.
`O=[N+]([O-])NC1=NCN(Cc2ccco2)CN1Cc1ccco1` gave S1P4 ag 0, S1P4 antagonist -13, L major viab -3 and S1P3 antagonist -10.
`Cn1c(=O)c2c(nc(N/N=C/c3c(O)n(-c4ccccc4)c(=S)[nH]c3=O)n2C)n(C)c1=O` gave S1P4 ag 2, S1P4 antagonist -15, Mdm2 ligase inh -7, L major viab -14 and S1P3 antagonist -11.
